The text below walks through data of ChEMBL document CHEMBL3994590, “In vitro activity and mode of action of distamycin analogues against African trypanosomes” (Eur J Med Chem, 2017).

Calls of active or inactive are those of the source. The calls are words filed in the database; no cut-off is given here.

Data set [1] concerns Trypanosoma brucei brucei. Put plainly: Antitrypanosomal activity against Trypanosoma brucei brucei 427 bloodstream forms assessed as induction of membrane damage at 310 nM after 2 to 4 hrs by propidium iodide dye based flow cytometry. Format: functional. A digest of the protocol: (§1)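 Bloodstream strain 427 at 5x10^5/mL in triplicate, exposed to 310, 155 or 77.5 nM, 0.001% v/v Triton X-100, 15 µM nifurtimox or 1% v/v DMSO. Incubated 0.5, 1, 2 or 4 h, then diluted into PBS/1% glucose. PI added at 2 µg/mL just before flow cytometry. Result is % PI-positive cells, mean ± SD (n=3), with one-way ANOVA and Dunnett's test against DMSO.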

Data set [2] has as its system Trypanosoma brucei brucei. Briefly: Antitrypanosomal activity against Trypanosoma brucei brucei 427 bloodstream forms assessed as membrane damage in presence of bipyridine at 0.31 uM after 2 hr by propidium iodide staining-based flow cytometry.
For data set [3], the system named is Trypanosoma brucei brucei. Briefly: Antitrypanosomal activity against Trypanosoma brucei brucei 427 bloodstream forms assessed as decrease in parasite levels with discrete lysosomal signal at 0.31 uM preincubated for 30 mins followed by addition of Lysotracker red DND-99 further incubated for 30 mins and measured by epifluorescence microscopy relative to control. Format: functional.

In data set [4] the test system is Trypanosoma brucei brucei. Briefly: Antitrypanosomal activity against Trypanosoma brucei brucei 427 bloodstream forms assessed as increase in intracellular free iron level at 3.1 uM co-incubated with DFO after 1 hr by PhenGreen SK diacetate reagent based flow cytometry. The class given is functional, cell-based. The method in brief:
(§2)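 Strain 427 at 2x10^6/mL in triplicate with 3.1 µM test compound, with or without 10 or 100 µM deferoxamine or bipyridine; 1% DMSO control. After 40 min at 37 °C/5% CO2, PhenGreen SK diacetate added at 10 µM for 20 min more. Cells diluted in PBS/1% glucose and probe fluorescence (ex 488 nm) read by flow cytometry; mean ± SD (n=3).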

In data set [5] the test system is Trypanosoma brucei brucei. Briefly: Antitrypanosomal activity against Trypanosoma brucei brucei 427 bloodstream forms infected CHO-K1 cells expressing redox biosensor hGrx-roGFP2 assessed as induction of hGrx-roGFP2 oxidation at 77.5 to 310 nM after 1 hr by flow cytometric method. Format: functional. A digest of the protocol:
(§3)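 Parasites induced with oxytetracycline for 24 h, then moved to 1x10^6/200 µL without inducer. Treated in triplicate for 1 h at 37 °C with 78–310 nM test compound, 1 mM menadione, 15 µM nifurtimox, 1 mM DTT or 1% DMSO. Half then given 1 mM DTT for 30 min more. PI at 2 µg/mL added; biosensor read at 488/530 nm in PI-negative cells only, as % reduction relative to DMSO.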

The test system of data set [6] is Trypanosoma brucei brucei. Briefly: Antitrypanosomal activity against Trypanosoma brucei brucei 427 bloodstream forms assessed as increase in intracellular free iron level at 3.1 uM co-incubated with bipyridine for 1 hr by PhenGreen SK diacetate reagent based flow cytometry.
The test system of data set [7] is Trypanosoma brucei brucei. Briefly: Antitrypanosomal activity against Trypanosoma brucei brucei 427 bloodstream forms assessed as increase in intracellular free iron level at 3.1 uM after 1 hr by PhenGreen SK diacetate reagent based flow cytometry. The class given is functional. A digest of the protocol:
as §2

Data set [8] has as its system Trypanosoma brucei brucei. Put plainly: Antitrypanosomal activity against Trypanosoma brucei brucei 427 bloodstream forms assessed as induction of membrane damage at 77.5 to 310 nM by propidium iodide dye based flow cytometry. Format: functional. The following applies: TDE = time-dependent effect. The method in brief: as §1
The subject of another data set is Trypanosoma cruzi. Put plainly: Inhibition of Trypanosoma cruzi recombinant trypanothione synthetase using GSH/spermididine as substrate assessed as residual activity by measuring phosphate release from ATP at 30 uM after 15 mins by Biomol Green reagent based assay relative to control.
Data set [9] relates to Trypanosoma brucei brucei. Briefly: Antitrypanosomal activity against Trypanosoma brucei brucei 427 bloodstream forms assessed as induction of membrane damage at 155 nM after 2 to 4 hrs by propidium iodide dye based flow cytometry. The class given is functional. The method in brief: as §1
Data set [10] concerns Trypanosoma brucei brucei. Put plainly: Inhibition of Trypanosoma brucei brucei recombinant trypanothione synthetase using GSH/spermididine as substrate assessed as residual activity by measuring phosphate release from ATP at 30 uM after 15 mins by Biomol Green reagent based assay relative to control.
Data set [11] has as its system Trypanosoma brucei brucei. Briefly: Antitrypanosomal activity against Trypanosoma brucei brucei 427 bloodstream forms assessed as induction of membrane damage at 310 nM after 3 hrs by propidium iodide dye based flow cytometry relative to control. The class given is functional.
Data set [12] has as its system Trypanosoma brucei brucei. Put plainly: Antitrypanosomal activity against Trypanosoma brucei brucei 427 bloodstream forms infected CHO-K1 cells expressing redox biosensor rxYFP assessed as induction of rxYFP oxidation at 1 to 10 uM after 1 hr by propidium iodide based flow cytometry relative to control. Format: functional. The method in brief: (§4)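 CHO-K1 cells expressing rxYFP in DMEM with 10% FCS, given 400 µg/mL zeocin 48 h before the assay. Trypsinized cells seeded at 8x10^5/mL and treated in triplicate for 1 h at 37 °C with 1, 5 or 10 µM test compound, 1 mM menadione, H2O2 or DTT, or 1% DMSO. Some wells then given 1 mM DTT for 30 min. PI-negative cells analysed by flow cytometry (488/530 nm), as % reduction relative to DMSO.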

In a further data set the test system is Leishmania infantum. Put plainly: Inhibition of Leishmania infantum recombinant trypanothione synthetase using GSH/spermididine as substrate assessed as residual activity by measuring phosphate release from ATP at 30 uM after 15 mins by Biomol Green reagent based assay relative to control.
Data set [13] has as its system Trypanosoma brucei brucei. Briefly: Antitrypanosomal activity against Trypanosoma brucei brucei 427 bloodstream forms assessed as induction of membrane damage at 310 nM parasite preincubated with 125 to 500 uM DFO for 3 hrs followed by test compound addition measured after 3 hrs by propidium iodide dye based flow cytometry relative to control. Format: functional. A digest of the protocol:
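Strain 427 at 1x10^6/mL in triplicate at 37 °C. Arm A: 0.31 µM test compound with 100 µM DFO or bipyridine for 2 h. Arm B: DFO at 125–500 µM for 3 h, then 0.31 µM test compound for a further 3 h. Membrane integrity read by PI staining and flow cytometry; mean ± SD (n=3).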

In data set [14] the test system is Trypanosoma brucei brucei. Briefly: Antitrypanosomal activity against Trypanosoma brucei brucei 427 bloodstream forms assessed as induction of mitochondrial damage at 0.31 uM preincubated for 30 mins followed by addition of Mitotracker red CM-H2XRos further incubated for 30 mins and measured by epifluorescence microscopy. The class given is functional. The method in brief:
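Strain 427 at 1x10^6/mL treated with 0.31 µM test compound for 30 min. MitoTracker Red CM-H2XRos then added at 250 nM for 30 min more. Cells centrifuged, PBS-washed, fixed in 4% paraformaldehyde for 18 min, mounted with DAPI. Mitochondrial morphology and staining intensity compared with 1% DMSO-treated cells by fluorescence microscopy.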

The subject of data set [15] is Trypanosoma brucei brucei. Briefly: Antitrypanosomal activity against Trypanosoma brucei brucei 427 bloodstream forms infected CHO-K1 cells expressing redox biosensor hGrx-roGFP2 assessed as induction of hGrx-roGFP2 oxidation at 77.5 to 310 nM preincubated for 1 hr followed by DTT addition measured after 30 mins by flow cytometric method. The class given is functional. A digest of the protocol:
as §3

The test system of data set [16] is Trypanosoma brucei brucei. Briefly: Antitrypanosomal activity against Trypanosoma brucei brucei 427 bloodstream forms infected CHO-K1 cells expressing redox biosensor rxYFP assessed as induction of rxYFP oxidation at 10 uM preincubated for 1 hr followed by DTT addition measured after 30 mins by propidium iodide based flow cytometry relative to control. Format: functional. The method in brief: as §4

Data set [17] is described as follows: Selectivity index, ratio of EC50 for murine macrophage J774 cells to EC50 for Trypanosoma brucei brucei 427 bloodstream forms. The class given is toxicity. The following applies: mouse; read-out: Ratio EC50.
For data set [18], the system named is Trypanosoma brucei brucei. Briefly: Antitrypanosomal activity against Trypanosoma brucei brucei 427 bloodstream forms assessed as induction of membrane damage at 310 nM after 1 hr by propidium iodide dye based flow cytometry. The class given is functional. A digest of the protocol:
as §1

The subject of data set [19] is Trypanosoma brucei brucei. Briefly: Antitrypanosomal activity against Trypanosoma brucei brucei 427 bloodstream forms after 24 hrs by propidium iodide dye based flow cytometry. Format: functional. As to conditions: Trypanosoma brucei, 427, 24 h. A digest of the protocol: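 Bloodstream T. b. brucei 427 grown in HMI-9 with 10% FBS, penicillin/streptomycin, 37 °C, 5% CO2. Exponential-phase cells seeded at 5x10^5/mL; compounds added from DMSO stocks, 1% v/v DMSO final. […] Exposure 24 h, then diluted into PBS/1% glucose with 2 µg/mL PI and counted by flow cytometry. Viability given as % of DMSO-treated cell count.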

Data set [20] concerns Trypanosoma brucei brucei. Put plainly: Antitrypanosomal activity against Trypanosoma brucei brucei 427 bloodstream forms assessed as induction of membrane damage at 310 nM after 2 hrs by propidium iodide dye based flow cytometry relative to control. The class given is functional. The method in brief:
as §1

As to `CCOC(=O)c1csc(NC(=O)c2csc(NC(=O)c3csc(NC(=O)OC(C)(C)C)n3)n2)n1`, the Activity in [1] is 80 - 90%; in data set [2], 47%; in [5], 10%; in data set [7], 50%; in [8] it was “Tde”; with Trypanosoma cruzi, 126%. Also, the Activity in [10] is 120%; in [11] it was 80%; in [12], 10%; in the data set with Leishmania infantum, 106%; in data set [13] it was 40 - 67%; in [18], 10%. In addition, the Activity in data set [20] was determined as 87%. For the same compound, the “fold change (FC)” value in data set [3] was above 3. For the same compound, the outcome in data set [4], in [6], in data set [14], in data set [15] and in [16] was inactive. For the same compound, the result in data set [9] was Active. Besides, in data set [17], the selectivity ratio stood at 16.5. This compound also came in with an EC50 in [19] of 0.31 µM.
